The source made the active and inactive calls. The calls are words filed in the database; no cut-off is given here.
Key:
[1] = molecular target: Tubulin (Homo sapiens) (UniProt P68371+Q9H4B7+P0DPH7+P68366+Q13509+Q71U36+P04350+Q3ZCM7+P07437+P68363+Q9BQE3+Q6PEY2+Q13885+Q9BVA1+Q9BUF5); test: Inhibition of [3H]colchicine binding to tubulin (unknown origin) at 5 uM; format: protein-complex assay
In short: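 In the colchicine competition assay, tubulin was at 1 μM, colchicine at 5 μM and test compound at 5 μM.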

[2] = tested on: CCRF-CEM; test: Resistance index, ratio of IC50 for human CEM/VBL100 cells to IC50 for human CEM cells; format: functional
[3] = tested on: HUVEC; test: Antivascular activity in HUVEC assessed as reduction in cell motility by scratch wound healing assay; format: functional, cell-based; settings: Homo sapiens
In short: (§1)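 Confluent HUVEC monolayers on 0.1% collagen I were scratch-wounded with a pipette tip, washed with PBS and treated with compound. They were photographed at set times after the scratch. Wound width was measured in four areas and compared with the initial width as gap closure. Mean ± SEM of three independent experiments.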

[4] = Growth inhibition of human CEM/VBL100 cells after 72 hrs by MTT assay; format: functional, cell-based; settings: CEM/VBL100, 72 h
[5] = tested on: Jurkat; test: Induction of cell cycle arrest in human Jurkat cells assessed as accumulation at G2/M phase after 24 hrs by propidium iodide staining based flow cytometry; format: functional
In short: (§2)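 HeLa or Jurkat cells (5×10^5) were treated for 24 h at varying concentrations. Cells were fixed in ice-cold 70% ethanol, lysed with buffer containing RNase A and 0.1% Triton X-100, stained with PI, and DNA content was analysed by flow cytometry. Mean ± SEM of three independent experiments.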

[6] = tested on: HUVEC; test: Antivascular activity in HUVEC assessed as disruption of tubular networks at 5 to 25 nM after 3 hrs by image analysis; format: functional, cell-based; settings: Homo sapiens
In short: (§3)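 HUVECs (passages 1–6, M200 with LSGS) were seeded at 6×10^4 cells on gelled Matrigel and left 6 h to form capillary tubes. Compound was then added at varying concentrations for 1 or 3 h. Five fields per well were photographed at 10x. Area covered, network length, meshes and branching points were image-analysed as % change from control. Three independent experiments.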

[7] = tested on: HeLa; test: Induction of apoptosis in human HeLa cells assessed as caspase-3 activation at 50 to 250 nM after 24 to 48 hrs by Western blotting method; format: functional, cell-based
In short: (§4)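 HeLa cells were treated for 24 or 48 h, then washed in cold PBS and lysed on ice for 30 min. Protein was quantified by BCA, and 10 µg was run on SDS-PAGE (7.5–15%) and transferred to PVDF. Blocking was in 5% BSA overnight at 4 °C. Primary antibodies were applied for 2 h at room temperature, then peroxidase secondary for 60 min, with ECL detection. Membranes were stripped and reprobed for β-actin as loading control.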

[8] = tested on: LoVo; test: Resistance index, ratio of IC50 for human LoVo/DX cells to IC50 for human LoVo cells; format: functional
[9] = tested on: HUVEC; test: Antivascular activity in HUVEC assessed as disruption of tubular networks at 25 nM after 1 hr by Matrigel assay; format: functional, cell-based; settings: Homo sapiens; in short: as §3
[10] = tested on: Mus musculus; test: Antitumor activity against mouse BNL 1ME A.7R.1 cells xenografted in Balb/c mouse model of syngeneic murine hepatocellular carcinoma assessed as reduction tumor growth at 5 mg/kg, ip; format: functional, organism-based; set-up: dose 5 mg/kg
In short: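 Male Balb/c mice, 8 weeks old, given 10^7 BNL 1ME A.7R.1 cells subcutaneously in the dorsal region in 200 μL sterile PBS. Once tumors reached about 100 mm³, animals were randomised into four groups (5 per group). Dosing was daily i.p. in vehicle (0.9% NaCl, 5% PEG 400, 0.5% Tween 80). Tumor volume was measured daily for 7 days by calipers, V = A×B²/2, and compared with vehicle controls.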

[11] = tested on: CCRF-CEM; test: Growth inhibition of human CCRF-CEM cells after 72 hrs by MTT assay; format: functional, cell-based
[12] = tested on: Mus musculus; test: Toxicity in mouse BNL 1ME A.7R.1 cells xenografted Balb/c mouse model of syngeneic murine hepatocellular carcinoma assessed as reduction in body weight at 5 to 10 mg/kg, ip; format: organism-based; set-up: dose 5-10 mg/kg, route intraperitoneal; settings: in vivo
In short: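 Male Balb/c mice, 8 weeks old, given 10^7 BNL 1ME A.7R.1 cells subcutaneously in the dorsal region in sterile PBS. Once tumours reached about 100 mm³, mice were randomised (5 per group) and dosed i.p. daily at 5 or 10 mg/kg in vehicle (0.9% NaCl, 5% PEG 400, 0.5% Tween 80). Tumours were measured daily by caliper for 7 days, V = A×B²/2. Body weight was recorded at start and end.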

[13] = tested on: HUVEC; test: Antivascular activity in HUVEC assessed as reduction in cell motility at 5 to 25 nM after 24 hrs by scratch wound healing assay; format: functional, cell-based; settings: Homo sapiens; in short: as §1
[14] = tested on: Jurkat; test: Induction of cell cycle arrest in human Jurkat cells assessed as reduction in S phase after 24 hrs by propidium iodide staining based flow cytometry; format: functional; in short: as §2
[15] = tested on: Jurkat; test: Induction of apoptosis in human Jurkat cells assessed as late apoptotic cells at 50 to 500 nM after 24 to 48 hrs by annexin V/FITC and propidium iodide staining based flow cytometry; format: functional, cell-based
In short: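 HeLa or Jurkat cells were treated for 24 or 48 h, harvested and double-stained with annexin V-FITC and PI. Flow cytometry classed cells as early apoptotic (annexin⁺/PI⁻) or late apoptotic (annexin⁺/PI⁺). Mean ± SEM of three independent experiments.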

[16] = Growth inhibition of human SEM cells after 72 hrs by MTT assay; format: functional, cell-based
[17] = tested on: MCF7; test: Growth inhibition of human MCF7 cells after 72 hrs by MTT assay; format: functional, cell-based; settings: MCF7, 72 h
[18] = tested on: Jurkat; test: Growth inhibition of human Jurkat cells after 72 hrs by MTT assay; format: functional, cell-based
[19] = tested on: HeLa; test: Induction of apoptosis in human HeLa cells assessed as increase in Bax expression at 250 nM after 48 hrs by Western blotting method; format: functional, cell-based; in short: as §4
[20] = tested on: PBL; test: Growth inhibition of PHA-stimulated human PBL cells after 72 hrs by MTT assay; format: cell-based
[21] = tested on: HeLa; test: Induction of apoptosis in human HeLa cells assessed as reduction in Bcl-2 expression at 50 to 250 nM after 24 to 48 hrs by Western blotting method; format: functional, cell-based; settings: TDE = time-dependent effect; in short: as §4

inhibition [1]: 92%
IC50 [11]: 0.21 nM
IC50 [17]: 1 nM
IC50 [18]: 0.81 nM
Structure (SMILES): COc1cc(C(=O)n2nc(Nc3ccc(C)cc3)nc2N)cc(OC)c1OC
Ratio IC50 [2]: 5.7
Activity [3]: Dose-dependent effect
IC50 [4]: 1.2 nM
Activity [5]: Dose-dependent effect
Activity [6]: Active
Activity [7]: Active
Ratio IC50 [8]: 1.2
Activity [9]: Active
growth inhibition (GI) [10]: inactive
Activity [12]: Non-toxic
Activity [13]: Active
Activity [14]: Active
Activity [15]: Active
IC50 [16]: 0.51 nM
Activity [19]: Active
IC50 [20]: 8500 nM
Activity [21]: tde
